Data from article PMC5826595 (Chemistry (Weinheim an der Bergstrasse, Germany), 2017).
Read-outs that look alike come from different tables or passages of the source.

What was measured:
[1] = system: metal-free Aβ and metal–Aβ; settings: ref 4b,f; cited from earlier work
[2] = target: T1, metal-free Aβ40 monomer (Homo sapiens, UniProt P05067); settings: ref 4e; cited from earlier work
[3] = target: T2, metal-free Aβ40 (Homo sapiens, UniProt P05067); settings: ref 4b,f; cited from earlier work
[4] = system: SK-N-BE(2)-M17 (M17) cells; test: Viability of cells treated with metal-free Aβ or metal–Aβ followed by compound; format: cell-based, human; settings: [Aβ] 10 μM, [CuCl2 or ZnCl2] 10 μM, [L2-b2] 20 μM, MTT
Method in brief: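 SK-N-BE(2)-M17 neuroblastoma cells were first exposed to metal-free Aβ40 or Aβ42, or to Aβ premixed with CuCl2 or ZnCl2. Test compound was added afterwards. Viability was measured by MTT absorbance on a microplate reader and expressed as % of cells given DMSO only (0–1 %, v/v).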

[5] = target: preformed Aβ40 aggregates (Homo sapiens, UniProt P05067); format: biochemical; settings: metal-free and metal-treated conditions
[6] = target: T2, metal-free Aβ40; test: ESI-MS of metal-free Aβ40 incubated with compound; format: binding; settings: [Aβ40] 10 μM; [L2-b2] 50 μM; pH 7.5; 37 °C; 6 h
[7] = target: Cu^II–Aβ40 (Homo sapiens, UniProt P05067); test: nESI-MS and MS/MS of Aβ40 incubated with Cu^II and compound; format: biochemical; settings: [Aβ40] 20 μM; [CuCl2] 20 μM; [L2-b2] 120 μM; pH 7.5; 37 °C; 30 min
[8] = target: Aβ42 (Homo sapiens, UniProt P05067); format: biochemical; settings: inhibition experiment; vs compound-free and L2-b1-treated conditions
Method in brief: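 Aβ42 (25 μM) was incubated with test compound (50 μM), either metal-free or with CuCl2 or ZnCl2 (25 μM). Cu samples were at pH 6.6; metal-free and Zn samples at pH 7.4. Incubation was at 37 °C with constant agitation. Size distribution was read by gel/Western blot with anti-Aβ antibody 6E10, and morphology by TEM of the same samples.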

[9] = target: Aβ40 (Homo sapiens, UniProt P05067); format: biochemical; settings: inhibition experiment; vs compound-free and L2-b1-treated conditions
[10] = target: preformed Aβ42 aggregates (Homo sapiens, UniProt P05067); format: biochemical; settings: metal-free and metal-treated conditions
[11] = TEAC assay in M17 cell lysates; format: biochemical; settings: relative to Trolox
Method in brief: (§1)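 Radical scavenging was measured by the test compound's quenching of pre-formed ABTS cation radicals (ABTS•⁺). The read-out was absorbance on a microplate reader, and capacity was expressed as Trolox equivalents.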

[12] = TEAC assay in EtOH; format: biochemical; settings: relative to Trolox
Method in brief: as §1

[13] = target: T1, metal-free Aβ40 monomer; test: 2D SOFAST-HMQC NMR with metal-free monomeric Aβ40; format: binding; settings: [Aβ40] 80 μM; compound 800 μM (10 equiv); pH 7.4; 10 °C
Method in brief: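 Uniformly ¹⁵N-labeled monomeric Aβ40 (80 μM) with test compound at 0 or 800 μM in 20 mM phosphate buffer, pH 7.4, 50 mM NaCl, 7 % (v/v) D₂O, at 10 °C. 2D ¹H–¹⁵N SOFAST-HMQC spectra were recorded at 900 MHz with a cryogenic probe. Per-residue chemical shift perturbations were plotted against the average CSP with standard deviation; unresolved residues were excluded.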

Sequence of preformed Aβ40 aggregates (P05067 672-711 limits assumed): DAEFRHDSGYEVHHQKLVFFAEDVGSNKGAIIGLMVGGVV
T1 sequence (P05067 672-711 limits assumed): as above
T2 sequence (P05067 672-711 limits assumed): as above
Sequence of preformed Aβ42 aggregates (P05067 672-713 limits assumed): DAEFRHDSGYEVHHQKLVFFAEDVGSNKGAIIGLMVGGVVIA
Sequence of Aβ42 (P05067 672-713 limits assumed): as above
Sequence of Cu^II–Aβ40 (P05067 672-711 limits assumed): as the sequence (P05067 672-711 limits assumed) above
Sequence of Aβ40 (P05067 672-711 limits assumed): as above

CN(C)c1ccc(NCc2ccccn2)cc1 [L2-b, N^1,N^1-dimethyl-N^4-(pyridin-2-ylmethyl)benzene-1,4-diamine]
Reactivity toward metal-free Aβ and metal–Aβ aggregation pathways [1]: reactivity only for metal–Aβ species
Interaction with metal-free Aβ40 monomer (CSP) [2]: weak interactions with metal-free Aβ
Interaction with metal-free Aβ [3]: unable to interact with metal-free Aβ

CN(C)c1ccc(NCc2ccc(N(C)C)cn2)cc1 [L2-b2, N^1-((5-(dimethylamino)pyridin-2-yl)methyl)-N^4,N^4-dimethylbenzene-1,4-diamine]
Effect on toxicity triggered by metal-free Aβ and metal–Aβ in living cells [4]: possibly alleviate toxicity triggered by metal-free Aβ and metal–Aβ in living cells
Disaggregation of preformed Aβ40 aggregates (gel/Western blot) [5]: displayed various-sized peptide aggregates to different degrees
Interaction with metal-free Aβ (ESI-MS) [6]: forming a covalent adduct of Aβ–cationic imine
Mass loss of Aβ40 compared to apo Aβ40 (degraded Aβ) [7]: 89.1 (± 0.1) Da
Morphology of resultant Aβ42 aggregates (TEM) [8]: more amorphous aggregates and/or smaller fibrils
Morphology of resultant Aβ40 aggregates (TEM) [9]: more amorphous aggregates and/or smaller fibrils
Disaggregation of preformed Aβ42 aggregates (gel/Western blot) [10]: dismantle preformed metal-free and metal-treated Aβ42 aggregates
TEAC value [11]: 1.1 ± 0.1
TEAC value [12]: 1.9 ± 0.1
Interaction with metal-free Aβ40 monomer (CSP) [13]: weak interactions with metal-free Aβ

NCc1ccccn1 [PMA1, pyridin-2-yl-methanamine, reference compound]
Disaggregation of preformed Aβ40 aggregates (gel/Western blot) [5]: could not detectably disaggregate preformed Aβ40 aggregates

c1ccc(CNCc2ccccn2)nc1 [DPA1, bis(pyridin-2-ylmethyl)amine, reference compound]
Disaggregation of preformed Aβ40 aggregates (gel/Western blot) [5]: could not detectably disaggregate preformed Aβ40 aggregates

CN(C)c1ccc(CN)nc1 [PMA2, 6-(aminomethyl)-N,N-dimethylpyridin-3-amine, reference compound]
Disaggregation of preformed Aβ40 aggregates (gel/Western blot) [5]: could not detectably disaggregate preformed Aβ40 aggregates

CN(C)c1ccc(CNc2ccccc2)nc1 [L2-b1, N,N-dimethyl-6-((phenylamino)methyl)pyridin-3-amine]
Disaggregation of preformed Aβ40 aggregates (gel/Western blot) [5]: could not detectably disaggregate preformed Aβ40 aggregates
TEAC value [11]: 0.7 ± 0.1
TEAC value [12]: 0.8 ± 0.1
Interaction with metal-free Aβ40 monomer (CSP) [13]: weak interactions with metal-free Aβ

CN(C)c1ccc(CNCc2ccc(N(C)C)cn2)nc1 [DPA2, 6-((((5-(dimethylamino)pyridin-2-yl)methyl)amino)methyl)-N,N-dimethylpyridin-3-amine]
Disaggregation of preformed Aβ40 aggregates (gel/Western blot) [5]: could not detectably disaggregate preformed Aβ40 aggregates
